What was measured:
[1] = biological target: Receptor tyrosine-protein kinase erbB-2 (Homo sapiens) (UniProt P04626); assay: Competitive binding affinity to ERBB2 (unknown origin) at 10 uM in presence of ATP relative to control
Outline: (§1)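 In vitro ATP-site competition binding assay, part of profiling against a diverse panel of 128 kinases. Each compound was tested at a single concentration of 10 µM. Kinome selectivity was summarized as S15 selectivity scores.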

[2] = biological target: Calcium/calmodulin-dependent protein kinase type II subunit beta (Homo sapiens) (UniProt Q13554); assay: Competitive binding affinity to CAMK2B (unknown origin) at 10 uM in presence of ATP relative to control
Sequence of Calcium/calmodulin-dependent protein kinase type II subunit beta (Homo sapiens) (Q13554 whole entry): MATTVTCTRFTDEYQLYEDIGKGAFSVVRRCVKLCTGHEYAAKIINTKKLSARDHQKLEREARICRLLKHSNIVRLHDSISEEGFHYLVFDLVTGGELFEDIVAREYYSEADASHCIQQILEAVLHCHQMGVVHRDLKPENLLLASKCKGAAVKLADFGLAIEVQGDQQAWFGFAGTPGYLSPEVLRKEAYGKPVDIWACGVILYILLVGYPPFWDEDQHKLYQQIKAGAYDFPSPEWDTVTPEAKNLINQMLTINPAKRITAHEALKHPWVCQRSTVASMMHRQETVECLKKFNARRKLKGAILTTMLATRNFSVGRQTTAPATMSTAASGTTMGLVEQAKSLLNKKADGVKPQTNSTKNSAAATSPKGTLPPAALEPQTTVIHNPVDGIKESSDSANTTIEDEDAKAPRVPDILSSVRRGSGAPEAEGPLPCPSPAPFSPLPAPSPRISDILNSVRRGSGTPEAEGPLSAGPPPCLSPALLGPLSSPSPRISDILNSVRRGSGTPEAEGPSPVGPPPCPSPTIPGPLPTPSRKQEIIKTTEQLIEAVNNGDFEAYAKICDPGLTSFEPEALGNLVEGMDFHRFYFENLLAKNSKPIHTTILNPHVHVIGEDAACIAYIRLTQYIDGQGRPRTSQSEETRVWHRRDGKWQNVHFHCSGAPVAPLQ

[3] = biological target: T1, Aurora kinase C (Homo sapiens) (UniProt Q9UQB9); assay: Competitive binding affinity to AURKC (unknown origin) at 10 uM in presence of ATP relative to control
T1 sequence (whole entry): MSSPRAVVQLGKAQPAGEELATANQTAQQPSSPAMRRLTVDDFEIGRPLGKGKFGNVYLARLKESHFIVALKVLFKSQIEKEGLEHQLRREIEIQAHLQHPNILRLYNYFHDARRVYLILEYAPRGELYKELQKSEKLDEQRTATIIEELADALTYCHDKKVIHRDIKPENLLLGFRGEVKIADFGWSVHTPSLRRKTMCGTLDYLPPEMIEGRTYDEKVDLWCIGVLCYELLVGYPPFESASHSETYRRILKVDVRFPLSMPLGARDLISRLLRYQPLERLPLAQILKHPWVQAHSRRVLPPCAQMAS

[4] = biological target: RAC-alpha serine/threonine-protein kinase (Homo sapiens) (UniProt P31749); assay: Competitive binding affinity to AKT1 (unknown origin) at 10 uM in presence of ATP relative to control
Sequence of RAC-alpha serine/threonine-protein kinase (Homo sapiens) (P31749 whole entry): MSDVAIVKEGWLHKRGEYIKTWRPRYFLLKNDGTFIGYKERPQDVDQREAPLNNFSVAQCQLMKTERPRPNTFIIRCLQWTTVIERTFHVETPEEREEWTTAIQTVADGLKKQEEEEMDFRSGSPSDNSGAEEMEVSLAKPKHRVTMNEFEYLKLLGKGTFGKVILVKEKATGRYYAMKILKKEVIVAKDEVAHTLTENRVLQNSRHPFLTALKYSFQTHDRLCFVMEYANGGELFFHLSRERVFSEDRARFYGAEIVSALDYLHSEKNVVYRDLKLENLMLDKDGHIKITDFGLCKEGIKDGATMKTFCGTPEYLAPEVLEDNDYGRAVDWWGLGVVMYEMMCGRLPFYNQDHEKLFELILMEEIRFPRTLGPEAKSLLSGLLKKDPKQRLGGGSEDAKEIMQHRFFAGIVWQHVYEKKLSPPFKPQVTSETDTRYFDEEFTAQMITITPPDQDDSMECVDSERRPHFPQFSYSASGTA

[5] = biological target: TRAF2 and NCK-interacting protein kinase (Homo sapiens) (UniProt Q9UKE5); assay: Competitive binding affinity to TNIK (unknown origin) at 10 uM in presence of ATP relative to control
Sequence of TRAF2 and NCK-interacting protein kinase (Homo sapiens) (Q9UKE5 whole entry, looked up): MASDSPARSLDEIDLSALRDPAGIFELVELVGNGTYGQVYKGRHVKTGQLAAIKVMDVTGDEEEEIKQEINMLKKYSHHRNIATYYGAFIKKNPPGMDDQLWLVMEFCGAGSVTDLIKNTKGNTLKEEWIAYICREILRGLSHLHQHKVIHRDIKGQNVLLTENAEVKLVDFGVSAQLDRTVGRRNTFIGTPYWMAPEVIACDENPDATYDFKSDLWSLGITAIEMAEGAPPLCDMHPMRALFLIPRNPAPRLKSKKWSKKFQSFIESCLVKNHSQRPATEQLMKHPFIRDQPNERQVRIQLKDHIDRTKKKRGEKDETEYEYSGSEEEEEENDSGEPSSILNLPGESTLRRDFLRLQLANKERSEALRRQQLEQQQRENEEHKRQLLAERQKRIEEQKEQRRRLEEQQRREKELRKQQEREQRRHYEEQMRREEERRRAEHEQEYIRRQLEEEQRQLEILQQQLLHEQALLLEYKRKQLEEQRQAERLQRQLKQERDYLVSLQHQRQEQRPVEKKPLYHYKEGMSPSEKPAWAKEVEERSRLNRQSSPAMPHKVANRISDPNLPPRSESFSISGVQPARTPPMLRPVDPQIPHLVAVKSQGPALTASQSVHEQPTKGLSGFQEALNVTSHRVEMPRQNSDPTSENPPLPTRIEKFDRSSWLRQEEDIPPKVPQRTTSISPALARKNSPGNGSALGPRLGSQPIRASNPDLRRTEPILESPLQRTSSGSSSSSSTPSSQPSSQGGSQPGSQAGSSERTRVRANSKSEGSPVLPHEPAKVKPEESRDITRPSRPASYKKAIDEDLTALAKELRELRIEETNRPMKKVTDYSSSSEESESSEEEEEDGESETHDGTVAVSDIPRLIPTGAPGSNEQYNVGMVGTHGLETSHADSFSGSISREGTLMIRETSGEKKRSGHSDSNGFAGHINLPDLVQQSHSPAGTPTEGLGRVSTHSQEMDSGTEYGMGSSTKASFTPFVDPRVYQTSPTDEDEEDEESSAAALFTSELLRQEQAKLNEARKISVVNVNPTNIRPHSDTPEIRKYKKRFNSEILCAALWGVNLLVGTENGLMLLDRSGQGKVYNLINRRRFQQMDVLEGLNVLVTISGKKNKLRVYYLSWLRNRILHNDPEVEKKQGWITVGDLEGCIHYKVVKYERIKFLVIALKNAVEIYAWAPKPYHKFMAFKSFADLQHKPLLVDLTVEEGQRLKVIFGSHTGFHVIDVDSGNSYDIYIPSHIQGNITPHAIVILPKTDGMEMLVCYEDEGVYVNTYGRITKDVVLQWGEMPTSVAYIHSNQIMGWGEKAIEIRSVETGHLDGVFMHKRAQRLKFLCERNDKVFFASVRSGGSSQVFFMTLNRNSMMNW
Outline: (§2)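 In vitro ATP-site competition binding assay across a diverse panel of 128 kinases, with compound tested at a single concentration. Kinase selectivity scores (S15) were calculated from the panel profiles.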

[6] = biological target: T2, Serine/threonine-protein kinase 36 (Homo sapiens) (UniProt Q9NRP7); assay: Competitive binding affinity to STK36 (unknown origin) at 10 uM in presence of ATP relative to control
T2 sequence (whole entry): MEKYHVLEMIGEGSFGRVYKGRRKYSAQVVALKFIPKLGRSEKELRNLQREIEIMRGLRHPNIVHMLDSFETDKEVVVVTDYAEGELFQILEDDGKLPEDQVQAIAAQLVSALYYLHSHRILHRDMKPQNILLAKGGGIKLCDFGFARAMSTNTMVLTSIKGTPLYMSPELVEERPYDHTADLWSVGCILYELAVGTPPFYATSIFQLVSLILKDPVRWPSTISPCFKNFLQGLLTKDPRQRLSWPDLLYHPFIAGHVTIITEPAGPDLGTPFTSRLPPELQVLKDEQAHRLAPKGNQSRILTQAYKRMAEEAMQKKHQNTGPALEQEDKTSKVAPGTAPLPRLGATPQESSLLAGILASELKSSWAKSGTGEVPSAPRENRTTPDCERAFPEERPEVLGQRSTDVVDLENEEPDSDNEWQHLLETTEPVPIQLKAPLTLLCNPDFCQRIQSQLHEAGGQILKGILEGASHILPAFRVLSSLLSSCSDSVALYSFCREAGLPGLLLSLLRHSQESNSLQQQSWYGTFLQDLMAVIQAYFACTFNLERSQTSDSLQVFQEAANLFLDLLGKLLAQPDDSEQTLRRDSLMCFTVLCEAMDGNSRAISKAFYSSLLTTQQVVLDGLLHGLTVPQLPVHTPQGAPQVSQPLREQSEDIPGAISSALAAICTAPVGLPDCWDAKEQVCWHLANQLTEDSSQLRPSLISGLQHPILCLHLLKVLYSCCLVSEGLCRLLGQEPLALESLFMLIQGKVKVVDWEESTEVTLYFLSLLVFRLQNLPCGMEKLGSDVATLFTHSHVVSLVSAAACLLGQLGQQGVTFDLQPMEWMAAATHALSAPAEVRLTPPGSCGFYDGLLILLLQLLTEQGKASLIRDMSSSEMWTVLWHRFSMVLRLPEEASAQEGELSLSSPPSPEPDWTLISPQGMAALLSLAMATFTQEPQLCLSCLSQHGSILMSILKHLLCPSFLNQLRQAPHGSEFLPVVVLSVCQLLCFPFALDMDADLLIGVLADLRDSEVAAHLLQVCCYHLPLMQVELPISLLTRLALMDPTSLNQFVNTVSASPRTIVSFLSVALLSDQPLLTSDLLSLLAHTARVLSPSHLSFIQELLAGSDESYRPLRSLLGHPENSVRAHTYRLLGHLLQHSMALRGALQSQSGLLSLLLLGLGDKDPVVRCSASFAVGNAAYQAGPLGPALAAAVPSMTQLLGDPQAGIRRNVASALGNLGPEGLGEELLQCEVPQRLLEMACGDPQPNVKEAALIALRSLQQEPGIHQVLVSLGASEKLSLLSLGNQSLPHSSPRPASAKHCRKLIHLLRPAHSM
Outline: (§3)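 In vitro ATP-site competition binding assay across a diverse panel of 128 kinases, with each compound tested at a single concentration. Kinase binding is expressed relative to control.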

[7] = biological target: Ribosomal protein S6 kinase alpha-2 (Homo sapiens) (UniProt Q15349); assay: Competitive binding affinity to RPS6KA2 kinase domain 1 (unknown origin) at 10 uM in presence of ATP relative to control; outline: as §3
[8] = biological target: Receptor-interacting serine/threonine-protein kinase 2 (Homo sapiens) (UniProt O43353); assay: Competitive binding affinity to RIPK2 (unknown origin) at 10 uM in presence of ATP relative to control; outline: as §2
Sequence of Receptor-interacting serine/threonine-protein kinase 2 (Homo sapiens) (O43353 whole entry): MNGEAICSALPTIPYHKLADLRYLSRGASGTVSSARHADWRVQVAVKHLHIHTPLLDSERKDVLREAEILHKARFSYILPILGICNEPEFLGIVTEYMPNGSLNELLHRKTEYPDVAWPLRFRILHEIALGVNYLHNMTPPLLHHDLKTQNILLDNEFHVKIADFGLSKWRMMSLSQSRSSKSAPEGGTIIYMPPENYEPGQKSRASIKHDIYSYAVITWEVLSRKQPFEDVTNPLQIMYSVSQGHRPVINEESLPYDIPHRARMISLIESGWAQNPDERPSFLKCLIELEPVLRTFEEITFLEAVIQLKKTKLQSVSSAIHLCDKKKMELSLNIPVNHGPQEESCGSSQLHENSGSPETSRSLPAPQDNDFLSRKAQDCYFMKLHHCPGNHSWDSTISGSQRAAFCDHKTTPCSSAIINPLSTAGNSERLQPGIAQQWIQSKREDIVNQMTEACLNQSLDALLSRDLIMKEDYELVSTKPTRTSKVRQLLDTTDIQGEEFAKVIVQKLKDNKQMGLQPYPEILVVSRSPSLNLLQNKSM

[9] = biological target: Focal adhesion kinase 1 (Homo sapiens) (UniProt Q05397); assay: Competitive binding affinity to PTK2 (unknown origin) at 10 uM in presence of ATP relative to control; outline: as §2
Sequence of Focal adhesion kinase 1 (Homo sapiens) (Q05397 2-1052 limits assumed): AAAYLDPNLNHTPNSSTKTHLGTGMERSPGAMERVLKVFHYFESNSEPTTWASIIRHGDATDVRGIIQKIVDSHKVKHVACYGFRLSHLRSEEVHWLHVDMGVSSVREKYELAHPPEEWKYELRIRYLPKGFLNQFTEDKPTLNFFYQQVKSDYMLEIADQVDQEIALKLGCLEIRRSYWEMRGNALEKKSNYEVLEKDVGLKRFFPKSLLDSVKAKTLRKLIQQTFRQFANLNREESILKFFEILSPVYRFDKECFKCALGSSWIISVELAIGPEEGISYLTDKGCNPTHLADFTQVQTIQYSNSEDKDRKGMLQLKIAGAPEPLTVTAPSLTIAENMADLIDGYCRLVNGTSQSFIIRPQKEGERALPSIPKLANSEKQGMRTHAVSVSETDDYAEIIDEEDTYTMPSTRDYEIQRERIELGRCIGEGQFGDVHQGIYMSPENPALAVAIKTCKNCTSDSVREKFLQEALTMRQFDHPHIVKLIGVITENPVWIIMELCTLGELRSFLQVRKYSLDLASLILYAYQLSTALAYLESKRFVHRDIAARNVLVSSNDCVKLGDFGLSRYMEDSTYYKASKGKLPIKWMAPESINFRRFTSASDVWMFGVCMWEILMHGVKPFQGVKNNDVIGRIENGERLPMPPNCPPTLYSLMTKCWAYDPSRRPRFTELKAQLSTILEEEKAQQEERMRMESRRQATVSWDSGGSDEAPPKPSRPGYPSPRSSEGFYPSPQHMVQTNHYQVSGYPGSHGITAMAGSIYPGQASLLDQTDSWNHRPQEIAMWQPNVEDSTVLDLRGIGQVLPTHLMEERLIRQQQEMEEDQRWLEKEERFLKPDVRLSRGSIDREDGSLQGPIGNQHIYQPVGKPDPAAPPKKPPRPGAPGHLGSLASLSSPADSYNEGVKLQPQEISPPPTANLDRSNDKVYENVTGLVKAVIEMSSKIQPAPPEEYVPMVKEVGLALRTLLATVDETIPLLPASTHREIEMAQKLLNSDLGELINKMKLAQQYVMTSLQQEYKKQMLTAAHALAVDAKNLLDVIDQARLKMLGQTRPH

[10] = biological target: Mast/stem cell growth factor receptor Kit (Homo sapiens) (UniProt P10721); assay: Competitive binding affinity to KIT (unknown origin) at 10 uM in presence of ATP relative to control; outline: as §1
Sequence of Mast/stem cell growth factor receptor Kit (Homo sapiens) (P10721 whole entry): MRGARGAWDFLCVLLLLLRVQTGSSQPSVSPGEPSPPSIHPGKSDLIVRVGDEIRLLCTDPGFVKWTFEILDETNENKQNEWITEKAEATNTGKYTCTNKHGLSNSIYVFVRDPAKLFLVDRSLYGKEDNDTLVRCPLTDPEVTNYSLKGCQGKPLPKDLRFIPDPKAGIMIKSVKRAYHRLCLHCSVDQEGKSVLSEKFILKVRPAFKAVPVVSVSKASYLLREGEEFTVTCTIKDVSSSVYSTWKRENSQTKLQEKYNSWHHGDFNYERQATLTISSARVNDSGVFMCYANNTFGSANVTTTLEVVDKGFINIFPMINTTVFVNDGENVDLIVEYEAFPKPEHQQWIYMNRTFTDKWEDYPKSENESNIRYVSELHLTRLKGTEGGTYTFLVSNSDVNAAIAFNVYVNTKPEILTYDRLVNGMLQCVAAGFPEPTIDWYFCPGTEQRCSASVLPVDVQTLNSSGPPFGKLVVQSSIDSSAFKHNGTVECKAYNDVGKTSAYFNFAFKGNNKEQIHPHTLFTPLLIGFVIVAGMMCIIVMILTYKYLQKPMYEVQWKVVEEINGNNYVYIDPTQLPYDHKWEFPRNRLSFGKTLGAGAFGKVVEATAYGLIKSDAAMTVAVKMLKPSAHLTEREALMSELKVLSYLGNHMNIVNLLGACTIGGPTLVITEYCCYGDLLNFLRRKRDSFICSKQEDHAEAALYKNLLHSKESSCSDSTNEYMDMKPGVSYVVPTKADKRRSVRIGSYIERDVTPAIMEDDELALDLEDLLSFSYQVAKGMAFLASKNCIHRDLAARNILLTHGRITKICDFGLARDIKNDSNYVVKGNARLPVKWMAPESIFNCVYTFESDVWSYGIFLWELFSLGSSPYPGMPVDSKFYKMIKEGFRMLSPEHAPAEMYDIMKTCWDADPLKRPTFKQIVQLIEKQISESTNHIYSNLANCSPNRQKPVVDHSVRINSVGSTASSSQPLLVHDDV

inhibition [1] [%] | inhibition [2] [%] | inhibition [3] [%] | inhibition [4] [%] | inhibition [5] [%] | inhibition [6] [%] | inhibition [7] [%] | inhibition [8] [%] | inhibition [9] [%] | inhibition [10] [%] | SMILES
< 50 | 87 | < 50 | < 50 | 79 | 97 | 73 | < 50 | < 50 | 91 | O[C@H]1CC[C@H](Nc2nccc(-n3ncc4ccccc43)n2)CC1
< 50 | 80 | < 50 | < 50 | < 50 | 84 | < 50 | < 50 | < 50 | 72 | O[C@H]1CC[C@H](Nc2nccc(-n3ccc4ccccc43)n2)CC1
< 50 | < 50 | 97 | < 50 | 92 | 100 | 91 | < 50 | < 50 | 72 | N[C@H]1CC[C@H](Nc2nccc(-n3nnc4ccccc43)n2)CC1
< 50 | < 50 | < 50 | < 50 | < 50 | 95 | 100 | < 50 | < 50 | 67 | O=C([C@H]1CC[C@H](Nc2nccc(-n3nnc4ccccc43)n2)CC1)N1CCOCC1
< 50 | 88 | 96 | < 50 | 99 | 99 | 99 | < 50 | 85 | 98 | O[C@H]1CC[C@H](Nc2nccc(-c3n[nH]c4ccccc34)n2)CC1
< 50 | 67 | < 50 | < 50 | < 50 | 96 | 95 | 66 | < 50 | 86 | O[C@H]1CC[C@H](Nc2nccc(-n3nnc4ccccc43)n2)CC1

— ChEMBL document CHEMBL2424622, “Development of amino-pyrimidine inhibitors of c-Jun N-terminal kinase (JNK): kinase profiling guided optimization of a 1,2,3-benzotriazole lead” (Bioorg Med Chem Lett, 2013)
